Assay outcomes from PubChem BioAssay.
APP 5'UTR act: activates APP 5'UTR luciferase reporter; SH-SY5Y APP 5'UTR luciferase reporter, luminescence; zero percent = DMSO vehicle wells; activation, % at 2 µM; 1% of 190,000 active;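 active means activation above a set limit, based on mean plus 3 SD of controls, cut at about 140% in these data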
FLuc inh counter: counter-screen for luciferase assay inhibitors: firefly luciferase inhibition; ATPLite firefly luciferase biochemical luminescence, 10 min; 1.5% of 200,000 active; inhibition, % at 10 µM;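 active means inhibition above about 50% when tested at 10 µM, limit read from the data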
Target sequence (P08659 whole entry, looked up): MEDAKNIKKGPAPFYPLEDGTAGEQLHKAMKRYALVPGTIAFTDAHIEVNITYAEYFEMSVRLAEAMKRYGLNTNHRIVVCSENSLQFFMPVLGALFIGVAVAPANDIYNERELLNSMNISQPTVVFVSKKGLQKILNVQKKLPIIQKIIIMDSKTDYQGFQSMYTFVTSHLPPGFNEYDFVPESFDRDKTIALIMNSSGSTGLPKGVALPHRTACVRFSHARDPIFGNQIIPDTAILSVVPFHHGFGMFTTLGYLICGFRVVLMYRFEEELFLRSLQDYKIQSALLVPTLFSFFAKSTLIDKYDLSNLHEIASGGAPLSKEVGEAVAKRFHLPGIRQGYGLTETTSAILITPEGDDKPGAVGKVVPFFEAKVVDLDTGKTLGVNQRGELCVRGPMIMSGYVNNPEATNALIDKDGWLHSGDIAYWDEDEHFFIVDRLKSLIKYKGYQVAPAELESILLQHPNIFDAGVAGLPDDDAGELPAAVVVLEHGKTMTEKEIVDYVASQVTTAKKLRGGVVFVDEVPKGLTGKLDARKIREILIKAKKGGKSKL
STAT1 act: activators of IFN-gamma induced STAT1 signaling | NIH 3T3 STAT1-luciferase reporter, luminescence; 100% = IFN-gamma alone, no compound | activation (% of control), % at 5.5 µM | 2.6% of 200,000 active | AID 932;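 active means activation above the screen-wide mean activation plus 3 SD, cut at about 130% in these data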
NF-kB neuron act: raises NF-kB expression in human neuronal cells. NF-kB reporter expression; hits give high values. fold change at 12.5 µM. 1.6% of 190,000 active; in the data active means fold change above about 3.3
FLuc act counter: affects firefly luciferase, flagging false hits in luciferase stimulation screens; P08659; ATPlite luciferase biochemical, luminescence, 10 min; 0 = ATP-free wells, 1 = DMSO control; activation factor at 10 µM; 200,000 tested, under 10 active;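 active means luciferase activation factor, scaled between plate controls, of at least 2 with compound at 10 µM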
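Material: Luciferase/luciferin reagent mix; Doses: test compounds dosed from 2 mM stocks in 100% DMSO; Schedule: 10 min incubation after luciferase reagent addition, room temperature; Measured by: luminescence from luciferase reaction; Read-out: luminescence gain marking luciferase activators.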
STAT1 activ conf: STAT1 activation, confirmation assay; shares compounds with STAT1 act; NIH 3T3 STAT1-luciferase reporter, IFN-gamma potentiation, luminescence; 100% = IFN-gamma EC80 alone, no compound; activation (% of control), % at 5.7 µM; 97% of 1,200 active; AID 1262;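 active means activation above a set limit carried over from the earlier primary STAT1 screen, cut at about 140% in these data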
NFkB act: activates NF-kappaB, counter-screen to STAT1 activators; HEK293T NF-kB luciferase reporter, TNF-alpha stimulated, luminescence; 100% = TNF-alpha with vehicle only; 43% of 1,200 active; shares compounds with STAT1 act; activation (% of control), % at 5.7 µM;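 active means activation above the mean of solvent-only control wells plus 3 SD, set per campaign, cut at about 130% in these data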;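 further: TNF-alpha given at a submaximal dose yielding about 80% of full reporter signal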
STAT3 act STAT1c: human STAT3 activation in STAT1 activator counter-screen; shares compounds with STAT1 act; U3A cells STAT3-luciferase reporter, IL-6, luminescence; cells lack STAT1; 100 = IL-6 alone, no compound effect; activation (% of control), % at 5.7 µM; 46% of 1,200 active;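 active means activation above the solvent-only control well mean plus 3 SD, set per plate batch, cut at about 110% in these data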;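 further: higher means more STAT3 reporter activation so hits are non-selective activators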
Numbers stand for hits; i = inactive; nt = no result shown. In the library only some 4.3% were active in any assay of this set; here they are far more common.

SMILES	APP 5'UTR act	FLuc inh counter	STAT1 act	NF-kB neuron act	FLuc act counter	STAT1 activ conf	NFkB act	STAT3 act STAT1c
O=C(CC1CCCCC1)Nc1ccc(-c2ccc3nncn3n2)cc1	i	i	i	i	i	nt	nt	nt
O=S1(=O)N=C(Nc2nc3c(s2)CCCC3)c2ccccc21	i	86.8	152.1	6.15	i	194.0	i	125.8
O=C(Nc1nc(-c2cccs2)cs1)c1ccco1	196	53	159	3.6	i	173	134	i
O=C(Nc1ccc(-c2nc3cccnc3s2)cc1)c1ccco1	216.2	i	152.2	3.9	i	227.1	i	i
Cc1cc(NC(=O)COC(=O)[C@H](Cc2c[nH]c3ccccc23)NC(=O)c2ccc(F)cc2)no1	i	i	i	i	i	nt	nt	nt
CN(C)c1ccc(C(=O)/C=C/c2ccco2)cc1	203.5	91.1	168.4	5.56	i	177.9	i	122.3
CCOc1ccccc1OCCCC(=O)Nc1nc2ccccc2[nH]1	i	i	i	i	i	nt	nt	nt
c1ccc(Nc2nc(-c3ccccn3)cs2)cc1	204.7	i	157.7	7.45	i	225.9	150.3	125.7
CCCCNC(=S)Nc1ccccc1Cc1ccccc1	i	i	i	i	i	nt	nt	nt
CNc1oc(/C=C/c2ccccc2)nc1C#N	i	i	154	5.3	i	167	136	i
CCN(CC)c1ccc(C(=O)NN)cc1	i	i	i	i	i	nt	nt	nt
CC(C)c1nc(C(=O)N2CCCC(CCC(=O)N(C)CCc3ccccn3)C2)cs1 (stereo unspecified)	i	i	i	i	i	nt	nt	nt
COc1ccc2c(c1)CC/C2=N\OC(=O)c1cccc(C)c1	i	78.5	165.3	5.87	i	183.1	136.8	i
COc1ccc(-c2csc(Nc3ncccc3C)n2)cc1	154.3	i	185.4	12.4	i	253.4	143.4	i
COc1ccc2nc(-c3ccccc3)[nH]c2c1	177.9	74.5	153.3	5.54	i	198.7	i	i
CC(=O)NC12CC3CC(C1)CC(C(=O)OCC(=O)c1ccc4c(c1)OCCO4)(C3)C2	155.6	57.8	161.4	i	i	211.5	i	123.6
CC(=O)C1C(=O)CC(C)(O)C(C(C)=O)C1c1ccccc1 (stereo unspecified)	i	i	i	i	i	nt	nt	nt
CCSc1nnc(NC(=O)c2cc(C)nc3ccccc23)s1	i	i	i	i	i	nt	nt	nt
O=C(N/N=C/c1ccc2c(c1)OCO2)c1cccs1	i	75	174	4.3	i	204	134	117
O=C1CCC(=O)N1c1ccc(CSc2nc3ccccc3[nH]2)cc1	i	i	i	i	i	nt	nt	nt
COc1ccc(-n2c(C)cc(C(=O)Cn3nnc4ccccc4c3=O)c2C)cc1	i	i	155.2	i	i	176.4	i	i
CC(=O)c1cnc(SCc2ccc(Cl)cc2)nc1C	i	i	202.0	4.71	i	172.4	i	i
Cc1ccccc1C(=O)N/N=C1/SCC(=O)N1Cc1ccccc1	i	i	i	i	i	nt	nt	nt
COc1ccc(-c2[nH]ncc2CN2CCC(N3CCSCC3)CC2)cc1F	i	i	i	i	i	nt	nt	nt
O=C1C(Cl)=C(Nc2ccccc2O)C(=O)N1CCc1ccccc1	i	i	i	i	i	nt	nt	nt
SMILES	APP 5'UTR act	FLuc inh counter	STAT1 act	NF-kB neuron act	FLuc act counter	STAT1 activ conf	NFkB act	STAT3 act STAT1c
Cc1cccc2c1-c1sc(C(=O)Nc3nccs3)cc1CO2	i	i	160.2	i	i	189.6	i	i
CC1=CN2C(=N)/C(=C/c3ccco3)C(=O)N=C2S1	136.4	91.7	206.0	7.7	i	310.1	166.6	119.8
COCC1CCN(Cc2nc(-c3ccc(OC)cc3)no2)CC1	i	i	i	i	i	nt	nt	nt
O=C(Cc1ccccc1)Nn1c(O)c(/C=C2\C=Nc3ccccc32)sc1=S	i	i	i	i	i	nt	nt	nt
CC(=O)N1N=C(c2ccc(C)cc2)OC1c1ccc(Br)cc1 (stereo unspecified)	i	i	153.5	i	i	181.6	147.8	116.7
CCCCS(=O)(=O)/C=C\C=C/S(=O)(=O)CCCC	i	i	307.0	i	i	210.0	i	i
C=C(C)CN(CC)C(=O)CCc1nnc(CCCc2ccccc2)o1	i	i	153.7	i	i	172.4	i	123.2
O=[N+]([O-])c1ccccc1N/N=C/c1ccc2c(c1)OCO2	139	i	152	i	i	226	i	117
CCCCCn1nc(C)c(/C=N/NC(=O)c2ccoc2C)c1C	i	i	i	i	i	nt	nt	nt
Cc1cc(/C=N/NC(=O)c2nn(C)cc2Cl)c(C)n1-c1cccc(Br)c1	i	i	159	i	i	i	i	i
O=[N+]([O-])c1ccc2nc(-c3ccc(Cl)cc3)[nH]c2c1	156.3	i	155.3	i	i	205.9	i	i
NC(=O)CSc1nnnn1-c1ccccc1Cl	i	i	i	i	i	nt	nt	nt
N#C/C(=C\c1cccs1)C(=O)Nc1nccs1	i	74.7	206.7	4.08	i	229.3	150.3	113.8
CSc1ncccc1C(=O)OCC(=O)C(C)(C)C	i	i	i	i	i	nt	nt	nt
COc1ccccc1NC(CC(=O)c1ccccc1)C(=O)OCC(=O)c1ccc(F)cc1 (stereo unspecified)	i	i	160.9	i	i	185.2	i	i
COc1ccc(Cc2nnc(NC(=O)c3cccc([N+](=O)[O-])c3)s2)cc1	i	i	i	i	i	nt	nt	nt
COc1ccc(-n2c(C)cc(-c3cn4cccc(C)c4n3)c2C)cc1	i	i	i	i	i	nt	nt	nt
Cc1ccc(NC(=S)NC(=O)c2ccc(Br)o2)c(C)c1	i	i	152	i	i	164	i	i
CCOc1cccc2cc(C(C)=O)oc12	i	i	i	i	i	nt	nt	nt
ClCc1csc(-c2ccccc2Cl)n1	i	i	i	i	i	nt	nt	nt
O=[N+]([O-])c1cccc(-c2nnc(-c3ccccc3)o2)c1	i	i	153	i	i	161	i	i
CN1C(=O)/C(=C/C=C2\SCCN2C)SC1=S	174	i	159	4.4	i	224	i	i
O/N=C(/CCc1ccccc1)c1ccc2c(c1)OCCO2	i	i	155	i	i	155	i	i
COc1ccccc1N1CCN(S(=O)(=O)c2cnc[nH]2)CC1	i	i	i	i	i	nt	nt	nt
c1ccc(-n2cnnc2SCc2cn3ccsc3n2)cc1	i	i	i	i	i	nt	nt	nt
COc1ccc(Nc2nc(-c3ccc(OC)cc3)cs2)cc1	136.7	i	151.3	nt	i	181.7	142.2	i
